Screening results from PubChem.
bCat nuc transl: beta-catenin nuclear translocation modulation; nuclear translocation activity, % at 5 µM; AID 1665; HeLa beta-catenin nuclear translocation, immunofluorescence imaging; hit rate 0.3% among 190,000;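 active = nuclear translocation activity above 50% at 5 µM, with a well cell count of 50 or more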;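 also: per-cell ratio of nuclear to cytoplasmic median beta-catenin stain intensity; plate controls were DMSO negative control for no effect and GSK-3 inhibitor IX positive control for full effect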
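System: Human HeLa cells, endogenous beta-catenin | Compound dosing: 5 µM primary, 0.02–20 µM confirmation | Timing: 24 h compound exposure at 37°C, 5% CO2 | Measured by: Fluorescence imaging of beta-catenin antibody stain plus DAPI | Read-out basis: % activation of per-cell nuclear versus cytoplasmic median beta-catenin signal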
MT stabilizer: microtubule stabilization, imaging screen; AID 2205; hit rate 0.83% among 200,000; % tubulin-high responders, % at 10 µM; HeLa tubulin immunostaining HCS, 24 h; share of cells brighter than vehicle mean+2SD;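 active = plate Z-score above 3 for both tubulin-high and condensed-nucleus cell shares, with cell loss under 80%, at 10 µM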;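 also: anti alpha tubulin signal scored within the nucleus-defined area of each cell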
Yeast lifespan up: yeast lifespan extension | S. cerevisiae growth with nicotinamide, OD615; deaD strain in restrictive glucose medium | inhibition of the nicotinamide effect, % at 10 µM | hit rate 0.68% among 130,000 | AID 775;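 active = inhibition above a set limit, placed 3 SD over the median of all compounds, cut at about 26% in these data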;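 also: 0% = nicotinamide-treated wells and 100% = cells grown without nicotinamide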
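Material: Modified budding yeast, DeaD strain | Medium: Restrictive glucose medium | Probe or stimulus: 1.5 mM nicotinamide | Dosing: Single dose 10 µM compound, 0.25% DMSO | Times: 48 h at 30 °C | Technique: OD615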
RAM network inh: inhibitors of the yeast RAM network; hit rate 1.8% among 190,000; inhibition, % at 50 µM; AID 868; S. cerevisiae dse1pr::URA3 reporter, 5-FOA growth OD615, 2 d; analog-sensitive cbk1-as2 kinase mutant strain;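 active = inhibition above a set limit, 3 SD over mean compound inhibition, cut at about 8.4% in these data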;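 also: 0% = DMSO-only wells with no growth and 100% = 10 µM 1-NA-PP1 full growth; inhibition rescues growth on 5-FOA so higher OD means more RAM inhibition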
Efa HMGR inh: inhibitors of class II HMG-CoA reductase from Enterococcus faecalis; AID 1066; hit rate 0.41% among 190,000; inhibition, % at 10 µM; purified E. faecalis HMGR, NADPH absorbance 340 nm kinetic;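 active = inhibition above a set limit, the median over all tested compounds plus 3 SD, cut at about 9.5% in these data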;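 also: enzyme runs in reverse so mevalonate oxidation gives rising NADPH absorbance; 0% = complete reaction with DMSO and 100% = background rate lacking mevalonate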
Yeast growth inh: yeast BB579 growth reduction in restrictive medium | inhibition, % at 10 µM | hit rate 0.51% among 140,000 | AID 804 | S. cerevisiae BB579 growth, OD615, 48 h;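 active = inhibition above a set limit, 3 SD over the mean compound inhibition, cut at about 44% in these data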
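Assay system – yeast BB579 (DeaD) · Dosing – single compound dose of 10 µM, 0.25% DMSO final · Detection – OD615 turbidity measurement · Buffer or medium – CSMM-D restrictive synthetic medium containing dextrose (glucose) · Benchmarks – positive control amphotericin B 10 µg/mL · Incubation – 48 h exposure, 30 °C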
Active calls of the source: *; . = not tested or not shown. This is a sample that favours compounds with a hit; in the whole collection about 3.5% have one here.

SMILES | bCat nuc transl | MT stabilizer | Yeast lifespan up | RAM network inh | Efa HMGR inh | Yeast growth inh
CC1=C([N+](=O)[O-])C(c2cccc(Br)c2)C2=C(N1)c1ccccc1C2=O (stereo not drawn) | 17 | 11* | -13 | 2 | -4 | -42
CN(/N=C/c1ccc2c(c1)OCO2)c1ccccc1 | -1 | 2 | -10 | 4 | 0 | -47
Cc1[nH]nc(SCC(=O)NC2CCCCC2)c1[N+](=O)[O-] | -2 | 1 | . | -1 | 1 | .
CCc1nc2oc3cc(OC)ccc3c(=O)c2c(=O)n1Cc1ccco1 | 1 | 3 | 13 | 0 | -5 | -13
CSC(=S)N/N=C(\C)c1ccccc1 | -4 | 4 | . | -1 | -4 | .
CCOC(=O)C1CCN(C(=O)CSc2ccccc2Cl)CC1 | -3 | 7 | . | 4 | -2 | .
O=C(CSCc1ccccc1)Nc1ccc(Cl)cn1 | 0 | 4 | -16 | 2 | -2 | -55
COc1ccc(/C=N/NC(=O)c2ccc3ccccc3c2)cc1OS(=O)(=O)c1ccc(NC(C)=O)cc1 | 109* | 4 | -10 | 4 | -1 | -43
O=c1oc2ccccc2c(O)c1/C=C1\C=Nc2ccccc21 | . | 3 | -4 | 2 | -5 | 86*
Cc1ccc(OCc2nc(-c3cccs3)no2)c([N+](=O)[O-])c1 | 1 | 2 | . | 8.7* | -1 | .
Cc1cccc(OCCC(=O)Nc2ccc(S(=O)(=O)N3CCCC3)cc2)c1 | -2 | 4 | -7 | 4 | -2 | -23
COc1ccc(/C=C2/N=C3CCCCCN3C2=O)cc1 | . | 1 | . | 0 | 3 | .
CCCCCc1c(C)nc(N2CCc3ccccc32)[nH]c1=O | -1 | 2 | 4 | 9.9* | -3 | -46
O=C(NC1CC1)C1CCCN1S(=O)(=O)c1ccc2ccccc2c1 (stereo not drawn) | 8 | 24* | -8 | 0 | -1 | -35
CCOC(=O)c1c(-c2cccs2)csc1NC(=O)CSc1ncn[nH]1 | 1 | 3 | 0 | 9.4* | -1 | -61
C/C(=N\NC(=S)NCc1ccccc1)c1ccc(Br)cc1 | 4 | 2 | . | 9.9* | -7 | .
CCOc1ncccc1C(=O)Nc1ccc(F)c(Cl)c1 | 1 | 1 | . | 5 | -8 | .
On1nnc2ccccc21 | 2 | . | . | . | . | .
C=CCN(CC=C)c1nc2ccccc2nc1C(C#N)C(=O)OC(C)C (stereo not drawn) | 2 | 6 | 36* | 1 | -2 | -34
CCc1ccc(S(=O)(=O)NCCc2cn3ccsc3n2)s1 | -1 | 3 | 11 | 0 | -1 | 46*
Cn1cnnc1Sc1ccc(/C=C/C(=O)c2ccc(O)cc2)cc1[N+](=O)[O-] | 1 | 2 | . | 8.4* | -2 | .
CC(=NCCc1c(C)[nH]c2ccc(OCc3ccccc3)cc12)C1=C(O)CC(c2ccccc2)CC1=O (stereo not drawn) | -1 | 2 | . | 6 | 13* | .
Cc1cc(C(=O)COC(=O)c2ccc[nH]c2=O)c(C)n1-c1ccc(Br)cc1 | 0 | 2 | -7 | 0 | -1 | 91*
COc1ccc(-c2cc(=O)c3cc(OC)ccc3o2)cc1 | 0 | 5 | . | 0 | -6 | .
O=C(CCN1C(=O)/C(=C/c2ccccc2)SC1=S)NNC(=O)c1cccnc1 | 0 | 2 | -1 | 9.6* | 3 | -34
SMILES | bCat nuc transl | MT stabilizer | Yeast lifespan up | RAM network inh | Efa HMGR inh | Yeast growth inh
O=C(COc1ccc([N+](=O)[O-])cc1)Nc1ccc2c(c1)OCO2 | 0 | 12* | . | 2 | 0 | .
Cc1[nH]c(=S)c(C#N)c(-c2ccco2)c1C(=O)N(C)C | -2 | 4 | . | 2 | 5 | .
Cc1cc(C(C)C)n2c(nc3ccccc32)c1C#N | -4 | 6 | . | 3 | -3 | .
C=CCOc1ccc2nc(NC(=O)OC)[nH]c2c1 | 109* | 38* | -18 | 1 | -8 | -5
Cc1c(O)c(S(=O)c2ccccc2)c(=O)n(-c2ccccc2)c1-c1ccccc1 (stereo not drawn) | -1 | 2 | 61* | 4 | -6 | -42
O=C(CN(c1ccc2c(c1)OCCO2)S(=O)(=O)c1ccccc1)NCc1ccc(Cl)cc1 | 1 | 3 | 4 | 8 | 0 | -41
N#Cc1nc(Cc2cccc3ccccc23)oc1N1CCOCC1 | 4 | 1 | -10 | 1 | -2 | -10
COc1ccc(-c2nc3oc4cc(OC)ccc4c(=O)c3c(=O)n2Cc2ccco2)cc1 | 1 | 4 | 27* | -1 | -3 | -13
CC1=[N+](C)N(c2ccccc2)C(=O)C1N=Cc1c(Cl)cccc1Cl (stereo not drawn) | 2 | 3 | 35* | 0 | 0 | -8
CCN(C(=O)COC(=O)c1cncc(Br)c1)C1CCS(=O)(=O)C1 (stereo not drawn) | -2 | 1 | . | 0 | -3 | .
O=C(COc1ccccc1C(=O)Nc1ccccc1)c1ccc(Br)cc1 | -6 | 4 | . | 2 | 10* | .
COC(=O)c1ccc(/C=C/C(=O)c2cccc(OC)c2)cc1 | -2 | 3 | -1 | 3 | -1 | 0
O=S(=O)(c1cccs1)N1CN(Cc2ccccc2)c2nc3ccccc3nc21 | 1 | 2 | -6 | 6 | -2 | -40
O=C(/C=C/c1ccccc1[N+](=O)[O-])c1ccccc1Br | 0 | 29* | . | 1 | 1 | .
Cc1ccc2nc(SCC(=O)N(CC(C)C)c3c(N)n(Cc4ccccc4)c(=O)[nH]c3=O)[nH]c2c1 | -1 | . | . | . | . | .
Clc1ccc(CO/N=C/c2c(-c3ccccc3)nc3n2CCS3)c(Cl)c1 | . | 2 | 2 | 11* | 4 | -53
Cc1cc(N2CCCCC2)nc(NCc2ccccc2)n1 | 2 | 17* | -20 | 1 | -7 | -2
COc1ccc(C(=O)CSc2[nH]c(=O)cc(C(F)(F)F)c2C#N)cc1 | -2 | . | . | . | . | .
COc1cccc(-c2cc(C(=O)N3CCCCC3C)no2)c1 (stereo not drawn) | 0 | 3 | -23 | 0 | 2 | -38
CCC(=NCCc1c(C)[nH]c2ccccc12)C1=C(O)CC(c2ccccc2)CC1=O (stereo not drawn) | 80* | 15* | 21 | 4 | -2 | -9
Cc1ccc(COc2ccc(Br)cc2/C=N/O)cc1 | 1 | 3 | -8 | 4 | -4 | 89*
Cc1cc(NC(=O)CSc2nc(C3CC3)nc3sc(C)c(C)c23)no1 | 267* | 34* | -7 | 3 | 1 | -44
COc1ccc(/C=C/C(=O)NC(=S)NNC(=O)c2ccco2)cc1 | -2 | 33* | . | 2 | 9.8* | -36
CCc1ccc(/C=C2/Sc3ccccc3N(CC(=O)NCCCOC)C2=O)cc1 | 1 | 3 | . | 9.8* | -2 | .
C=CCSC(=C(C#N)C#N)c1cc2c([nH]1)CCCC2 | -1 | 6 | -8 | 11* | -7 | 61*
CCc1ccc(NC(=O)c2ccccc2SC)cc1 | -5 | 5 | . | 1 | 0 | .
CC(Oc1ccc(Cl)cc1Cl)c1nc(-c2ccc(NC(=O)c3ccccn3)cc2)no1 (stereo not drawn) | 0 | 9 | . | 11* | -1 | -24
